Source: ChEMBL document CHEMBL4190330, “Discovery of Potent and Selective A2A Antagonists with Efficacy in Animal Models of Parkinson's Disease and Depression” (ACS Med Chem Lett, 2017)
Active and inactive are the calls of the source. The rule behind the calls is not given here.

What was measured:
[1] = AUC (0 to t) in Wistar rat at 10 mg/kg, po administered via gavage by LC-MS/MS analysis; format: ADME, organism-based; conditions: in vivo
[2] = target: T1, Nuclear receptor subfamily 1 group I member 2 (Homo sapiens, UniProt O75469); assay: Transactivation of recombinant human PXR expressed in HepG2 cells after 42 hrs by dual luciferase reporter gene assay; format: ADME, cell-based
T1 sequence (O75469 whole entry): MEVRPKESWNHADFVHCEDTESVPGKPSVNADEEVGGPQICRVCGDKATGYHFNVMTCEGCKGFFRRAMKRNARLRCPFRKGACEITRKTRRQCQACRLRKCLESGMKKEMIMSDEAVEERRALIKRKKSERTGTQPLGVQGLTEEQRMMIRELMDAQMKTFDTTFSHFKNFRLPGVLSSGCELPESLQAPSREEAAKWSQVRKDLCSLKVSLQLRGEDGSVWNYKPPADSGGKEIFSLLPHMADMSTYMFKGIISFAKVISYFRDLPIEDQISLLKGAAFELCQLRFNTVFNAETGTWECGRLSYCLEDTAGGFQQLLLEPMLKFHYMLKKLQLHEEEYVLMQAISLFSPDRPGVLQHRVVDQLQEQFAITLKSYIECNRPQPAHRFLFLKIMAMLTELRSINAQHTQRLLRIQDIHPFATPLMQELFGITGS

[3] = target: T2, Adenosine receptor A1 (Homo sapiens) (UniProt P30542); assay: Antagonist activity at human adenosine A1 receptor expressed in HEK293 cell membranes assessed as inhibition of CPA/forskolin-induced cAMP level at 10 uM pretreated for 15 mins followed by agonist addition for 15 mins and subsequent forskolin stimulation measured after 30 mins by HTRF assay; format: functional, cell-based
T2 sequence (whole entry): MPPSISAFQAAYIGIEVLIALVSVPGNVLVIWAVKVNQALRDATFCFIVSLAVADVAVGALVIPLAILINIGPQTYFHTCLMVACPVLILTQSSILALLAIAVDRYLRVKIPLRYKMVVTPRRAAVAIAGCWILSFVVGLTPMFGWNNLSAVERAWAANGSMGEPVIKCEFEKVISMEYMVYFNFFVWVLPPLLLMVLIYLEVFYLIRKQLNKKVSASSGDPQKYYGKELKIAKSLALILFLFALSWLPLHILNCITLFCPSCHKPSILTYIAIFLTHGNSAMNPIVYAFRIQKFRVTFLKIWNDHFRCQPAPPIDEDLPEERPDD
Outline: (§1)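 HTRF cAMP functional assay on the human receptor isoform, run in triplicate at 12 concentrations with a top concentration of 10 µM, in two independent experiments. Inhibition at 10 µM is recorded where no Ki could be derived.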

HepG2 = assay: Cytotoxicity against human HepG2 cells after 24 hrs by MTT assay; format: cell-based; conditions: HepG2, 24 h
[4] = target: T3, Adenosine receptor A2b (Homo sapiens) (UniProt P29275); assay: Antagonist activity at human A2B receptor expressed in HEK293 cell membranes assessed as inhibition of NECA-induced cAMP level at 10 uM pretreated for 15 mins followed by NECA addition measured after 15 mins by HTRF assay; format: functional, cell-based; outline: as §1
T3 sequence (whole entry): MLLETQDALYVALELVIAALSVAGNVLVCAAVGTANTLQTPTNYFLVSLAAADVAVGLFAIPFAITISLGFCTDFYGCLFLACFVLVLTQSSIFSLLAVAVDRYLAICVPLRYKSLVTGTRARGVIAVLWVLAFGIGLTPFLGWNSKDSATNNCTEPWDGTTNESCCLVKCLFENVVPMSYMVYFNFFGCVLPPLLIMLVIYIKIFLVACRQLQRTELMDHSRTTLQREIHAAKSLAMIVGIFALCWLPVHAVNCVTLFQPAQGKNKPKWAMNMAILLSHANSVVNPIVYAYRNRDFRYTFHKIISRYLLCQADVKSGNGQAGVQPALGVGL

Cytochrome P450 2C9 = Cytochrome P450 2C9 (Homo sapiens, UniProt P11712); assay: Inhibition of CYP2C9 (unknown origin); format: ADME
Sequence of Cytochrome P450 2C9 (P11712 whole entry): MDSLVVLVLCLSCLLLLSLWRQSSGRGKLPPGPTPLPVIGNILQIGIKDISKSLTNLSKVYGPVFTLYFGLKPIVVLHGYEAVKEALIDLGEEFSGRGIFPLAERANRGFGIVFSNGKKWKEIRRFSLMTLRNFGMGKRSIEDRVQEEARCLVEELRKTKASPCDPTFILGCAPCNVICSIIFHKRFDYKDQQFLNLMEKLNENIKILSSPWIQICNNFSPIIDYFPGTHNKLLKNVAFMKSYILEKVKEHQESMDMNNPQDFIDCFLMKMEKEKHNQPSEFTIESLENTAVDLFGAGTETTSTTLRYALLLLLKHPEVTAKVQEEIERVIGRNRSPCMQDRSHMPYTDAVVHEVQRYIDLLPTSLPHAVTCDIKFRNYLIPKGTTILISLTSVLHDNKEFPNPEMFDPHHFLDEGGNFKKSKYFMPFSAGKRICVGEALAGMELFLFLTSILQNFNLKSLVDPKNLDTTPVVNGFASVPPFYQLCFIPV

[5] = Cmax in Wistar rat at 10 mg/kg, po administered via gavage by LC-MS/MS analysis; format: ADME, organism-based; set-up: dose 10 mg/kg, route oral; conditions: in vivo
Outline: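 Male Wistar rats, n = 4; oral dose 10 mg/kg as suspension in 1% Tween 80 with 0.5% w/v NaCMC; values are means.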

Rattus norvegicus = assay: Anti-parkinson's activity in po dosed Wistar rat assessed as reversal of haloperidol-induced catalepsy measured after 1 to 4 hrs; format: functional, organism-based
Outline: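 Haloperidol-induced catalepsy in rats; oral dosing; catalepsy scored at 1, 2 and 4 h; ED50 derived; mean ± SEM, n=6-7.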

Homo sapiens = species: Homo sapiens; assay: Selectivity ratio of Ki for displacement of [3H]-MRS-1754 from human A2B receptor expressed in HEK293 cell membranes to Ki for displacement of [3H]ZM241385 from human A2A receptor expressed in HEK293 cell membranes
Outline: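 Radioligand binding used membranes from HEK-293 cells overexpressing each human adenosine receptor isoform. Points were run in triplicate, and 8-concentration IC50 curves were plotted to give Ki. The selectivity value is the Ki at the off-target isoform divided by the Ki at hA2A.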

[6] = AUC (0 to t) in Wistar rat at 3 mg/kg, iv by LC-MS/MS analysis; format: ADME, organism-based; conditions: in vivo
Cytochrome P450 2D6 = Cytochrome P450 2D6 (Homo sapiens, UniProt P10635); assay: Inhibition of CYP2D6 (unknown origin); format: ADME
Sequence of Cytochrome P450 2D6 (P10635 whole entry): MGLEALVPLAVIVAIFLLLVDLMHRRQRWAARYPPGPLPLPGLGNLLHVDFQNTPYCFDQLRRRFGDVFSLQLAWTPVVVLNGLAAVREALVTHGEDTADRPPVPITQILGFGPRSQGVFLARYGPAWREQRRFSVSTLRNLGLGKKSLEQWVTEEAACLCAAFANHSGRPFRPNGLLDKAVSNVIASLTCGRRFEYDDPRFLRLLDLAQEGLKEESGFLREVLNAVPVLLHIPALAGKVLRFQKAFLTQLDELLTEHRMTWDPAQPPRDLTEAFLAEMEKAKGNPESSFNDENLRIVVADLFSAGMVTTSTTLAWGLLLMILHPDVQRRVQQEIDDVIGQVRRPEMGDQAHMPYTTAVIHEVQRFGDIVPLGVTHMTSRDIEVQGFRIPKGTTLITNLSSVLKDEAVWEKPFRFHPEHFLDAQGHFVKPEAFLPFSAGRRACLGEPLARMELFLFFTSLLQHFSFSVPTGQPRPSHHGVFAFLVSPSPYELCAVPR

[7] = Ratio of AUC (0 to 4 hrs) in Wistar rat brain to plasma at 3 mg/kg, iv by LC-MS/MS analysis; format: ADME, organism-based; conditions: read-out: Ratio AUC
[8] = Protein binding in human plasma; format: ADME, cell-free; conditions: read-out: PPB (converted)
Mus musculus = assay: Antidepressant-like activity in po dosed mouse assessed as reduction in immobility time treated 1 hr prior to testing measured last 4 mins of 6 mins test by forced swim test
Cytochrome P450 1A2 = target: T4, Cytochrome P450 1A2 (Homo sapiens, UniProt P05177); assay: Inhibition of CYP1A2 (unknown origin); format: ADME
T4 sequence (P05177 whole entry): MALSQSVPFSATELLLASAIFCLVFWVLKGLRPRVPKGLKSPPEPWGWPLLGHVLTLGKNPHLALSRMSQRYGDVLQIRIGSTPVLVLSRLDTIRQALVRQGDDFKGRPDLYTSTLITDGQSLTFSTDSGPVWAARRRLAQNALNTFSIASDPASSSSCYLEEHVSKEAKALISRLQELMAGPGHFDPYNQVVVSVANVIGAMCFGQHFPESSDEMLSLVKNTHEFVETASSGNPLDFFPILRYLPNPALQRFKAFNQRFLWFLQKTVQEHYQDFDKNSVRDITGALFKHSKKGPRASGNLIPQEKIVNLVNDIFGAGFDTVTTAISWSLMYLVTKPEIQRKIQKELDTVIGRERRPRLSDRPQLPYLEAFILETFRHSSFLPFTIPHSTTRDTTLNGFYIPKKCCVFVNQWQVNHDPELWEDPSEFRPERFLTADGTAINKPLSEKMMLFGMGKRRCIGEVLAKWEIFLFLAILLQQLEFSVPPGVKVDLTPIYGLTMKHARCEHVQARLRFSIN

AUC(0-t) [1]: 2.2 µM·h | EC50 [2]: > 60 µM | inhibition [3]: inactive | inhibition [4]: < 50% | IC50 (Cytochrome P450 2C9): > 10 µM | Cmax [5]: 600 nM | AUC(0-t) [6]: 3.6 µM·h | IC50 (Cytochrome P450 2D6): > 10 µM | Kp [7]: 0.38 | fraction unbound [8]: 0.15 | IC50 (Cytochrome P450 1A2): > 10 µM
Compound: COCCOc1ccc(N2CCN(CCn3c(=O)n(C)c4c3nc(N)n3nc(-c5nccs5)nc43)CC2)cc1F
IC50 (HepG2): > 30 µM | Activity (Rattus norvegicus): Dose-dependent effect | ED50 (Rattus norvegicus): 4.49 mg/kg | Ratio Ki (Homo sapiens): > 3000 | ED50 (Mus musculus): 5.29 mg/kg
